Results taken from ChEMBL document CHEMBL4229382, “Phenylthiazoles with tert-Butyl side chain: Metabolically stable with anti-biofilm activity” (Eur J Med Chem, 2018).
Values after ≈ are worked out from the molar mass of the structure shown. Active and inactive are the calls of the source. The rule behind the calls is not given here.

What was measured:
Staphylococcus aureus [1] = test: Inhibition of biofilm formation in methicillin-resistant Staphylococcus aureus NRS384 USA300 after 24 hrs by crystal violet staining-based spectrophotometric analysis
[2] = Safety index, ratio of cytotoxicity against human Caco2 cells at 32 ug/ml after 2 hrs by MTS assay to antibacterial activity against methicillin-resistant Staphylococcus aureus; assay type: toxicity, cell-based; conditions: Caco-2 cells
Staphylococcus aureus [3] = test: Antibacterial activity against methicillin-resistant Staphylococcus aureus 2658 RCMB after 18 hrs by broth microdilution assay; assay type: functional
Method in brief: (§1)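 Broth microdilution: inoculum from 0.5 McFarland suspension diluted to about 5 × 10^5 CFU/mL. Media were cation-adjusted Mueller-Hinton broth for staphylococci, brain heart infusion for E. faecium, and tryptone soya broth for E. faecalis, S. pneumoniae and L. monocytogenes.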

Caco-2 = test: Cytotoxicity against human Caco2 cells at 32 ug/ml after 2 hrs by MTS assay; assay type: cell-based; conditions: caco-2, 2 h
Method in brief: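 Caco-2 cells grown in DMEM with 20% FBS, non-essential amino acids and penicillin-streptomycin, 37 °C, 5% CO2; exposed in triplicate to compounds (16, 32, 64 µg/mL) for 2 h; MTS added, 4 h further incubation, OD490 read; viability as percent of DMSO-treated controls; two independent experiments.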

Enterococcus faecalis [4] = test: Antibacterial activity against vancomycin-resistant Enterococcus faecalis ATCC 51299 after 18 hrs by broth microdilution assay; assay type: functional; conditions: ATCC 51299, 18 h
Method in brief: as §1

Staphylococcus aureus [5] = test: Antibacterial activity against methicillin-resistant Staphylococcus aureus NRS385 after 18 hrs by broth microdilution assay; assay type: functional; conditions: NRS385, 18 h
Method in brief: as §1

Enterococcus faecium [6] = test: Bactericidal activity against vancomycin-resistant Enterococcus faecium ATCC 700221 incubated fo 18 hrs followed by re-plating on tryptic soy agar plates at 37 degC for 18 hrs by broth microdilution assay; conditions: ATCC 700221, 18 h
Staphylococcus aureus [7] = test: Antibacterial activity against methicillin-resistant Staphylococcus aureus NRS384 USA300 after 18 hrs by broth microdilution assay; assay type: functional; conditions: NRS384 USA300, 18 h
Method in brief: as §1

[8] = test system: Staphylococcus epidermidis; test: Antibacterial activity against methicillin-resistant Staphylococcus epidermidis NRS101 after 18 hrs by broth microdilution assay; assay type: functional; conditions: NRS101, 18 h
Method in brief: as §1

Staphylococcus aureus [9] = test: Inhibition of biofilm formation in methicillin-resistant Staphylococcus aureus NRS384 USA300 at 1 time MIC after 24 hrs by crystal violet staining-based spectrophotometric analysis relative to control; set-up: scale not given: the % may be the effect or the level left
[10] = test system: Staphylococcus epidermidis; test: Bactericidal activity against methicillin-resistant Staphylococcus epidermidis NRS101 incubated fo 18 hrs followed by re-plating on tryptic soy agar plates at 37 degC for 18 hrs by broth microdilution assay; assay type: functional; conditions: NRS101, 18 h
Staphylococcus aureus [11] = test: Inhibition of biofilm formation in methicillin-resistant Staphylococcus aureus NRS384 USA300 at 2 times MIC after 24 hrs by crystal violet staining-based spectrophotometric analysis relative to control; set-up: scale not given: the % may be the effect or the level left
Staphylococcus aureus [12] = test: Antibacterial activity against methicillin-resistant Staphylococcus aureus NRS123 USA400 assessed as reduction in bacterial growth after 2 to 4 hrs by time kill assay; assay type: functional, organism-based
Method in brief: (§2)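 Samples taken at 0, 2, 4, 6, 8, 12 and 24 h were serially diluted in PBS, plated on TSA and incubated ≥18 h for viable CFU/mL. DMSO was the negative control; two independent experiments.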

Staphylococcus aureus [13] = test: Antibacterial activity against methicillin-sensitive Staphylococcus aureus ATCC 6538 after 18 hrs by broth microdilution assay; assay type: functional; conditions: ATCC 6538, 18 h
Method in brief: as §1

Enterococcus faecium [14] = test: Antibacterial activity against vancomycin-resistant Enterococcus faecium ATCC 700221 after 18 hrs by broth microdilution assay; assay type: functional; conditions: ATCC 700221, 18 h
Method in brief: as §1

Streptococcus pneumoniae [15] = test: Bactericidal activity against methicillin-resistant Streptococcus pneumoniae ATCC 700677 incubated fo 18 hrs followed by re-plating on tryptic soy agar plates at 37 degC for 18 hrs by broth microdilution assay; assay type: functional; conditions: ATCC 700677, 18 h
Staphylococcus aureus [16] = test: Bactericidal activity against methicillin-resistant Staphylococcus aureus NRS385 incubated fo 18 hrs followed by re-plating on tryptic soy agar plates at 37 degC for 18 hrs by broth microdilution assay; assay type: functional; conditions: NRS385, 18 h
Staphylococcus aureus [17] = test: Bactericidal activity against methicillin-resistant Staphylococcus aureus NRS386 incubated fo 18 hrs followed by re-plating on tryptic soy agar plates at 37 degC for 18 hrs by broth microdilution assay; assay type: functional; conditions: NRS386, 18 h
Staphylococcus aureus [18] = test: Bactericidal activity against methicillin-sensitive Staphylococcus aureus ATCC 6538 incubated fo 18 hrs followed by re-plating on tryptic soy agar plates at 37 degC for 18 hrs by broth microdilution assay; assay type: functional; conditions: ATCC 6538, 18 h
Staphylococcus aureus [19] = test: Antibacterial activity against methicillin-resistant Staphylococcus aureus NRS386 after 18 hrs by broth microdilution assay; assay type: functional; conditions: NRS386, 18 h
Method in brief: as §1

Staphylococcus aureus [20] = test: Bactericidal activity against vancomycin-resistant Staphylococcus aureus VRS12 incubated fo 18 hrs followed by re-plating on tryptic soy agar plates at 37 degC for 18 hrs by broth microdilution assay; assay type: functional; conditions: VRS12, 18 h
Streptococcus pneumoniae [21] = test: Bactericidal activity against cephalosporin-resistant Streptococcus pneumoniae ATCC 51916 incubated fo 18 hrs followed by re-plating on tryptic soy agar plates at 37 degC for 18 hrs by broth microdilution assay; assay type: functional; conditions: ATCC 51916, 18 h
Streptococcus pneumoniae [22] = test: Antibacterial activity against cephalosporin-resistant Streptococcus pneumoniae ATCC 51916 after 18 hrs by broth microdilution assay; assay type: functional; conditions: ATCC 51916, 18 h
Method in brief: as §1

Staphylococcus aureus [23] = test: Bactericidal activity against methicillin-resistant Staphylococcus aureus NRS123 USA400 incubated fo 18 hrs followed by re-plating on tryptic soy agar plates at 37 degC for 18 hrs by broth microdilution assay; assay type: functional; conditions: NRS123 USA400, 18 h
Staphylococcus aureus [24] = test: Bactericidal activity against methicillin-resistant Staphylococcus aureus NRS384 USA300 incubated fo 18 hrs followed by re-plating on tryptic soy agar plates at 37 degC for 18 hrs by broth microdilution assay; assay type: functional; conditions: NRS384 USA300, 18 h
Staphylococcus aureus [25] = test: Bactericidal activity against vancomycin-resistant Staphylococcus aureus VRS10 incubated fo 18 hrs followed by re-plating on tryptic soy agar plates at 37 degC for 18 hrs by broth microdilution assay; assay type: functional; conditions: VRS10, 18 h
Staphylococcus aureus [26] = test: Antibacterial activity against methicillin-resistant Staphylococcus aureus NRS119 after 18 hrs by broth microdilution assay; assay type: functional; conditions: NRS119, 18 h
Method in brief: as §1

Listeria monocytogenes [27] = test: Antibacterial activity against Listeria monocytogenes ATCC 19111 after 18 hrs by broth microdilution assay; assay type: functional; conditions: ATCC 19111, 18 h
Enterococcus faecalis [28] = test: Bactericidal activity against vancomycin-resistant Enterococcus faecalis ATCC 51299 incubated fo 18 hrs followed by re-plating on tryptic soy agar plates at 37 degC for 18 hrs by broth microdilution assay; assay type: functional; conditions: ATCC 51299, 18 h
Staphylococcus aureus [29] = test: Antibacterial activity against methicillin-sensitive Staphylococcus aureus NRS107 after 18 hrs by broth microdilution assay; assay type: functional; conditions: NRS107, 18 h
Method in brief: as §1

Staphylococcus aureus [30] = test: Bactericidal activity against methicillin-resistant Staphylococcus aureus NRS119 incubated fo 18 hrs followed by re-plating on tryptic soy agar plates at 37 degC for 18 hrs by broth microdilution assay; assay type: functional; conditions: NRS119, 18 h
Staphylococcus aureus [31] = test: Bactericidal activity against methicillin-sensitive Staphylococcus aureus NRS107 incubated fo 18 hrs followed by re-plating on tryptic soy agar plates at 37 degC for 18 hrs by broth microdilution assay; assay type: functional; conditions: NRS107, 18 h
Streptococcus pneumoniae [32] = test: Antibacterial activity against methicillin-resistant Streptococcus pneumoniae ATCC 700677 after 18 hrs by broth microdilution assay; assay type: functional; conditions: ATCC 700677, 18 h
Method in brief: as §1

Listeria monocytogenes [33] = test: Selectivity ratio of MBC to MIC for Listeria monocytogenes ATCC 19111; assay type: functional
Staphylococcus aureus [34] = test: Antibacterial activity against methicillin-resistant Staphylococcus aureus NRS123 USA400 after 18 hrs by broth microdilution assay; assay type: functional; conditions: NRS123 USA400, 18 h
Method in brief: as §1

Staphylococcus aureus [35] = test: Antibacterial activity against vancomycin-resistant Staphylococcus aureus VRS12 after 18 hrs by broth microdilution assay; assay type: functional; conditions: VRS12, 18 h
Method in brief: as §1

Staphylococcus aureus [36] = test: Antibacterial activity against vancomycin-resistant Staphylococcus aureus VRS10 after 18 hrs by broth microdilution assay; assay type: functional; conditions: VRS10, 18 h
Method in brief: as §1

Staphylococcus aureus [37] = test: Antibacterial activity against methicillin-resistant Staphylococcus aureus NRS123 USA400 assessed as reduction in bacterial burden within 6 hrs by time kill assay; assay type: functional
Method in brief: as §2

Cc1nc(-c2ccc(C(C)(C)C)cc2)sc1-c1ccnc(NC(=N)N2CCOCC2)n1
inhibition (Staphylococcus aureus [1]): Dose-dependent effect | selectivity ratio at 2 h, 32 ug/ml [2]: 8 to 30 | MIC (Staphylococcus aureus [3]): 1.17 µg/mL (≈ 2.68 µM) | Activity (Caco-2): Non-Toxic | MIC (Enterococcus faecalis [4]): 4 µg/mL (≈ 9.16 µM) | MIC (Staphylococcus aureus [5]): 4 µg/mL (≈ 9.16 µM) | MBC (Enterococcus faecium [6]): 8 µg/mL (≈ 18.3 µM) | MIC (Staphylococcus aureus [7]): 4 µg/mL (≈ 9.16 µM) | MIC [8]: 4 µg/mL (≈ 9.16 µM) | Activity (Staphylococcus aureus [9]): 18.1% | MBC [10]: 4 µg/mL (≈ 9.16 µM) | Activity (Staphylococcus aureus [11]): 28.3% | Activity (Staphylococcus aureus [12]): Active | MIC (Staphylococcus aureus [13]): 4 µg/mL (≈ 9.16 µM) | MIC (Enterococcus faecium [14]): 4 µg/mL (≈ 9.16 µM)

Cc1nc(-c2ccc(C(C)(C)C)cc2)sc1-c1ccnc(NC(=N)c2ccccn2)n1
inhibition (Staphylococcus aureus [1]): Dose-dependent effect | MBC (Streptococcus pneumoniae [15]): 8 µg/mL (≈ 18.7 µM) | MBC (Staphylococcus aureus [16]): 4 µg/mL (≈ 9.33 µM) | MBC (Staphylococcus aureus [17]): 2 µg/mL (≈ 4.67 µM) | MIC (Staphylococcus aureus [3]): 0.78 µg/mL (≈ 1.82 µM) | MBC (Staphylococcus aureus [18]): 4 µg/mL (≈ 9.33 µM) | Activity (Caco-2): Toxic | MIC (Staphylococcus aureus [19]): 2 µg/mL (≈ 4.67 µM) | MIC (Enterococcus faecalis [4]): 64 µg/mL (≈ 149 µM) | MBC (Staphylococcus aureus [20]): 4 µg/mL (≈ 9.33 µM) | MBC (Streptococcus pneumoniae [21]): 4 µg/mL (≈ 9.33 µM) | MIC (Streptococcus pneumoniae [22]): 4 µg/mL (≈ 9.33 µM) | MIC (Staphylococcus aureus [5]): 4 µg/mL (≈ 9.33 µM) | MBC (Staphylococcus aureus [23]): 2 µg/mL (≈ 4.67 µM) | MBC (Staphylococcus aureus [24]): 4 µg/mL (≈ 9.33 µM) | MBC (Staphylococcus aureus [25]): 4 µg/mL (≈ 9.33 µM) | MIC (Staphylococcus aureus [26]): 4 µg/mL (≈ 9.33 µM) | MBC (Enterococcus faecium [6]): 32 µg/mL (≈ 74.7 µM) | MIC (Staphylococcus aureus [7]): 4 µg/mL (≈ 9.33 µM) | MIC (Listeria monocytogenes [27]): 2 µg/mL (≈ 4.67 µM) | MBC (Enterococcus faecalis [28]): > 64 µg/mL | MIC [8]: 64 µg/mL (≈ 149 µM) | Activity (Staphylococcus aureus [9]): 44% | MBC [10]: > 64 µg/mL | Activity (Staphylococcus aureus [11]): 49% | MIC (Staphylococcus aureus [29]): 64 µg/mL (≈ 149 µM) | MBC (Staphylococcus aureus [30]): 4 µg/mL (≈ 9.33 µM) | MBC (Staphylococcus aureus [31]): > 64 µg/mL | MIC (Streptococcus pneumoniae [32]): 8 µg/mL (≈ 18.7 µM) | MIC (Staphylococcus aureus [13]): 2 µg/mL (≈ 4.67 µM) | Ratio (Listeria monocytogenes [33]): >3 | MIC (Staphylococcus aureus [34]): 2 µg/mL (≈ 4.67 µM) | MIC (Staphylococcus aureus [35]): 4 µg/mL (≈ 9.33 µM) | MIC (Enterococcus faecium [14]): 4 µg/mL (≈ 9.33 µM) | MIC (Staphylococcus aureus [36]): 2 µg/mL (≈ 4.67 µM) | Activity (Staphylococcus aureus [37]): 3 log10CFU/ml

CN[C@H](CC(C)C)C(=O)N[C@H]1C(=O)N[C@@H](CC(N)=O)C(=O)N[C@H]2C(=O)N[C@H]3C(=O)N[C@H](C(=O)N[C@H](C(=O)O)c4cc(O)cc(O)c4-c4cc3ccc4O)[C@H](O)c3ccc(c(Cl)c3)Oc3cc2cc(c3O[C@@H]2O[C@H](CO)[C@@H](O)[C@H](O)[C@H]2O[C@H]2C[C@](C)(N)[C@H](O)[C@H](C)O2)Oc2ccc(cc2Cl)[C@H]1O [VANCOMYCIN]
MBC (Staphylococcus aureus [25]): > 64 µg/mL | MBC (Enterococcus faecium [6]): > 64 µg/mL | MBC (Enterococcus faecalis [28]): 64 µg/mL (≈ 44.2 µM) | Activity (Staphylococcus aureus [9]): 3% | MIC (Enterococcus faecium [14]): > 64 µg/mL
